Screening data (PubChem)
This is a sample that favours compounds with a hit; in the whole collection about 4.3% have one here.
MC4R antag cAMP – human MC4R antagonism in cAMP assay; 360,000 tested, 0.48% active; MC4R-expressing cells, MTII-stimulated cAMP, LANCE TR-FRET; inhibition, % at 6.5 µM; AID 540295;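 active = inhibition above its plate's cutoff, the mean of tested wells on that plate plus 3 SD, cut at about 29% in these data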;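 also: 0% = Melanotan II alone and 100% = Melanotan II plus saturating MCL0020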
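Assay system: U2OS cells stably expressing human melanocortin 4 receptor (MC4R) / Dosing: 6.5 µM / Timing: compound 30 min, challenge 1 h, detection 1 h / Measured by: Eu-cAMP/anti-cAMP TR-FRET, emission 671 nm / Replicates: singlicate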
HTR2A ag – activates the mouse 5-HT2A serotonin receptor; P35363; CHO-K1 mHTR2A beta-arrestin complementation, luminescence; percent of 30 µM serotonin response; activation, % at 7.6 µM; 360,000 tested, 0.66% active; AID 624169;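 active = activation above a run cutoff, the mean activation of all tested compounds plus 3 SD, cut at about 14% in these data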;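 also: 0% = plate median of compound wells and 100% = 30 µM serotonin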
MC4R ag barr – human MC4R agonism via beta-arrestin; P32245; U2OS MC4R beta-arrestin complementation, luminescence; percent of melanotan II response, DMSO zero; activation, % at 8.9 µM; 360,000 tested, 0.98% active;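 active = activation above a per-plate cutoff, the mean activation of sample wells on that plate plus 3 SD, cut at about 8% in these data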
TAAR1 antagonist – antagonists of human TAAR1; inhibition, % at 3 µM; Q96RJ0; 360,000 tested, 1.5% active; AID 624466; CHO RD-HGA16 TAAR1, Fluo-8 calcium fluorescence, antagonist;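 active = inhibition above a per-plate cutoff, the mean inhibition of test compounds on that plate plus 3 SD, cut at about 49% in these data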;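 also: 0% = DMSO plus EC80 beta-PEA response and 100% = DMSO alone without agonist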
Target sequence (Q96RJ0 whole entry, looked up): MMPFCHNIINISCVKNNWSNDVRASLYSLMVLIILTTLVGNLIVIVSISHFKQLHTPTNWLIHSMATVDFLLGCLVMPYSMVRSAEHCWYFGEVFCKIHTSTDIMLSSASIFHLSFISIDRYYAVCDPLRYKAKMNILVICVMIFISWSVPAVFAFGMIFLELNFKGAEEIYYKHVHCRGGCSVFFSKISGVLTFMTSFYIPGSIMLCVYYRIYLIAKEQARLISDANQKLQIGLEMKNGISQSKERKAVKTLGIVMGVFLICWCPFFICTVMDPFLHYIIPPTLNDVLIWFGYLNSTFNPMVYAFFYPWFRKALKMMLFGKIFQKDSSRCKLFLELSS
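Test system – hTAAR1-expressing CHO RD-HGA16 cells, Gα16-coupled · Also added – β-PEA at EC80 concentration, post-compound challenge · Compound – 3 µM, single point · Incubation – dye loading 75 min at 37 °C, then 30 min room temperature · Measured by – Fluo-8 intracellular calcium dye fluorescence, real-time kinetic reads · Benchmarks – vehicle and agonist controls · Replicates – singlicate, one well per test compound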
TAAR1 ag – agonists of human TAAR1. 360,000 tested, 0.99% active. CHO RD-HGA16 TAAR1, Fluo-8 calcium fluorescence; vehicle wells 0%, saturating PEA agonist 100%. activation, % at 3 µM. Q96RJ0. AID 624467;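 active = activation above the mean activation of all test compounds in the run plus 3 SD, cut at about 38% in these data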
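System: CHO RD-HGA16 cells carrying human TAAR1 plus Gα16; Incubation: 17-24 h seeding, 75 min 37 °C dye, 30 min RT; Measured by: Fluo-8 fluorescence, 5 s baseline then 140 s kinetic read; Control set: DMSO and PEA EC100; Replication: single well for each compound.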
B2AR ag – agonists of human beta-2 adrenergic receptor inducing internalization; P07550; Am2.2-beta2AR cells, FAP receptor internalization, flow cytometry; response, % (concentration not given with the values); 340,000 tested, 0.43% active;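 active = response above a set limit, near 3 SD of response in nonfluorescent compounds, cut at about 42% in these data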
* marks the source's active call; other numbers are inactive results; . = not tested or not shown.

SMILES	MC4R antag cAMP	HTR2A ag	MC4R ag barr	TAAR1 antagonist	TAAR1 ag	B2AR ag
Cc1ccc(S(=O)(=O)Cc2cc(F)c([N+](=O)[O-])cc2[N+](=O)[O-])cc1	31*	-7	2	.	.	28
Cc1cccc(-n2c(CCc3ccccc3)nnc2SCC(=O)c2ccccc2)c1	7	-6	8.3*	-10	0	-2
CC1CCN(C(=O)c2ncn3c2C(=O)NC[C@@H]3C)CC1	.	.	.	1	3	.
C[C@@H]1CN([C@H](C)CO)C(=O)CCCn2nncc2CO[C@@H]1CN(C)C(=O)Nc1ccccc1	.	.	.	7	1	.
O=C(NCc1cccnc1)/C(=C/c1ccc(-c2ccc(Cl)cc2)o1)S(=O)(=O)c1ccccc1	4	-7	0	13	8	108*
CC1=CC(C)(C)N(C(=O)c2ccccc2)c2ccccc21	6	2	0	12	26	5
Cc1cccc(NC(=O)CNC(=O)c2cccs2)n1	-3	8	2	-23	1	-12
Cc1cc(OCC(=O)NC(C)c2ccccc2)ccc1[N+](=O)[O-] (configuration not stated)	3	-1	-1	5	2	-1
CC(C)(C)NC(=O)C1CCC(CNS(=O)(=O)c2cccc3nsnc23)CC1 (configuration not stated)	-1	6	0	76*	42*	-6
COC(=O)C1=C(C)N(Cc2ccccc2)C(=NCCc2c[nH]c3ccccc23)N[C@H]1c1cccc(C(F)(F)F)c1	11	10	33*	.	.	12
CCCCc1c(-c2ccccc2OC)ncn1Cc1ccc(-c2ccccc2)cc1	.	-5	.	18	8	.
NC(=O)c1ccsc1NC(=O)COC(=O)c1ccc(Cl)c(N)c1	1	10	4	53*	14	2
O=C1CC(c2cccc(O)c2)Oc2ccccc21 (configuration not stated)	-3	-5	0	11	3	2
Cc1ccc(Cc2c(-c3cccc(Cl)c3)nc3c4ccccc4ccn23)cc1	.	4	.	-8	3	.
OC[C@@H]1CN(Cc2ccccc2)C[C@H](n2cnc3c(NCc4ccco4)ncnc32)O1	-1	3	0	8	6	.
CC(=O)c1c(C)n(-c2cccc(Cl)c2)c2ccc(O)cc12	6	-7	4	51*	4	3
CC(=O)c1ccccc1OCC(=O)Nc1cccc(S(=O)(=O)N2CCCC2)c1	4	1	5	10	7	14
COc1ccc(NC(=O)/C=C/c2cc(Br)ccc2OC)cc1	4	-9	0	12	1	15
CCN(CC)S(=O)(=O)c1ccc(-c2nnc(SCc3nnc(-c4ccccc4)o3)o2)cc1	4	0	8.4*	-19	8	5
CCN(CC)C(=O)c1cccc(NC(=O)c2cc(-c3ccccn3)nc3ccccc23)c1	-2	4	-1	49*	17	15
COc1cc(C(=O)NC(=S)NC(C)C)cc(OC)c1OC	2	-1	-1	-2	5	78*
CSc1ncccc1C(=O)OCC(=O)c1[nH]c(C)c(C(C)=O)c1C	1	4	1	25	13	7
COc1ccccc1Nc1nn2c(=O)c3ccc(C(=O)N4CCCC(C)C4)cc3nc2s1 (configuration not stated)	19	-5	2	50*	6	15
CS(=O)(=O)c1cccc(C(=O)OCC(=O)c2ccc3c(c2)OCCO3)c1	8	8	0	-5	8	2
COc1cccc(CNCC(O)COc2ccc(C(=O)c3ccccc3)cc2)c1 (configuration not stated)	28	-1	3	14	23	-21
SMILES	MC4R antag cAMP	HTR2A ag	MC4R ag barr	TAAR1 antagonist	TAAR1 ag	B2AR ag
CC(=O)OCCn1c(C)[n+](CCOC(C)=O)c2cc(Cl)c(Cl)cc21	14	-2	-1	24	6	3
CCN(CC(=O)Nc1ccc(NC(C)=O)cc1)C(=O)c1cc(-c2ccccc2Cl)nc2ccccc12	17	7	0	72*	39*	19
Cc1ccc(C(=O)OCC(=O)Nc2sc3c(c2C#N)CCC3)cc1	3	-2	-1	12	0	0
CSc1ccc(CCNC(=O)c2ccc(CS(=O)Cc3ccccc3Cl)o2)cc1 (configuration not stated)	13	0	-2	47	14	7
O=C(N[C@@H](Cc1cccnc1)C(=O)N1CCC[C@H]1C(=O)NC1CCCC1)c1ccccc1	.	.	.	5	0	.
COc1ccc(C(=O)Oc2ccc3oc(=O)sc3c2)cc1	-5	13	13*	4	6	-1
CC(C)c1ccc(-n2cccc2/C=C2/C(=N)N3C=CSC3=NC2=O)cc1	9	2	0	37	5	11
CCc1ccc(C(C)NC(=S)NCc2ccc(F)cc2)cc1 (configuration not stated)	-4	-3	1	44	40*	8
CCN(CC)C(=O)CSc1nc(-c2cccs2)cc(-c2cccs2)c1C#N	6	-1	-2	61*	5	3
COCOCCn1cc(CN2CCS(=O)(=O)N(Cc3ccc(-c4ccc(Cl)c(Cl)c4)cc3)C(C)C2=O)nn1 (configuration not stated)	3	-5	-2	59*	17	.
Cc1cc(N/N=C/c2ccccc2F)nc(NCc2ccccc2)n1	9	0	-1	-6	0	4
CC1(C(=O)NCc2ccc(C(F)(F)F)cc2)CCN1Cc1ccccc1OC(F)F (configuration not stated)	6	2	1	56*	10	.
CCOC(=O)Cc1nnc(NC(=O)COc2ccc(C)cc2)s1	6	-3	-2	-4	38*	2
O=C(/C=C/c1ccc(OCCCF)cc1)Nc1ccnc(-c2cccnc2)n1	12	4	0	55*	19	2
O=S(=O)(c1ccc(N2CCCC2)nc1)N1CCCC1	15	-1	-1	-2	2	-11
CSc1nccc(NC(=O)c2cccc(Br)c2)n1	8	-3	0	8	48*	5
C[C@@H]1COc2cc(NCCCN3CCOCC3)ccc2S(=O)(=O)N1	.	.	.	5	1	.
COc1cccc(-c2csc(N3CCN(CC(=O)NNC(=O)c4ccco4)CC3)n2)c1	6	2	-4	17	1	5
O=C(NCC(=O)N1CCN(C/C=C/c2ccccc2)CC1)c1ccc(OC(F)F)cc1	0	-5	0	1	2	-10
